Assay outcomes (PubChem BioAssay)
Most compounds without a hit are left out; they make up all but 2.6% or so of the library.
SENP8 block-1 – inhibitors of human SENP8 protease | recombinant SENP8, Nedd8 substrate fluorescence | inhibition, % at 20 µM | hit rate 0.64% among 360,000; in the data active means inhibition mostly above about 40%, no sharp cut-off; inactive means mostly below about 27%
Target sequence (Q96LD8 whole entry, looked up): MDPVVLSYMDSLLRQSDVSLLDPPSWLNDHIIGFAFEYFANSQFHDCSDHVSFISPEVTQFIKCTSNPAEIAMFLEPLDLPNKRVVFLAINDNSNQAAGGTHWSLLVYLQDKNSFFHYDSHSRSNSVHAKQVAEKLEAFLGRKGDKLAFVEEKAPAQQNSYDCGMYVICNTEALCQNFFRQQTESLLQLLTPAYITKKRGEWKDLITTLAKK
SENP1 FRET inh – blocks the human SENP1 SUMO protease catalytic domain. Q9P0U3. recombinant SENP1 catalytic domain, CyPet-SUMO1-YPet FRET cleavage. inhibition, % at 10 µM. hit rate 0.21% among 360,000. AID 624204;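 active means inhibition at least 30% at 10 µM, raw YFP signal under a set limit, fluorescence ratio 0.5 to 1.5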;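 further: 0% = enzyme with DMSO and 100% = no enzyme wells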
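Test system: recombinant human SENP1 catalytic domain, His6-tagged / Medium: pH 8 Tris buffer with EDTA, NaCl, BME, BSA, NP40, catalase / Also added: SUMO1 FRET substrate flanked by Cypet and Ypet, 25 nM / Times: 50 min reaction at room temperature / Signal: FRET, CFP and YFP emission / Control set: no-enzyme low control and enzyme-plus-DMSO high control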
Platelet DG rel – platelet dense granule release activity; human platelet-rich plasma, SFLLRN dense granule ATP release, luminescence; inhibition, %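 (compounds screened at 7.5 µM in platelet-rich plasma)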; hit rate 0.22% among 300,000; AID 1663;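 active means mean replicate score, as percent of positive control, at or above 50; inconclusive means mean below 50 but at least one replicate at or above 50; inactive means mean and every replicate below 50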
SENP7 block – SENP7 protease inhibition. Q9BQF6. recombinant SENP7, Z-RLRGG-aminoluciferin luminescence, 40 min. inhibition, % at 5 µM. hit rate 1.5% among 330,000;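 active means inhibition above about 50% at the single test dose, limit read from the data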;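 further: plate controls were DMSO with enzyme for no effect and no enzyme buffer wells for full effect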
Target sequence (Q9BQF6 706-1050 limits assumed): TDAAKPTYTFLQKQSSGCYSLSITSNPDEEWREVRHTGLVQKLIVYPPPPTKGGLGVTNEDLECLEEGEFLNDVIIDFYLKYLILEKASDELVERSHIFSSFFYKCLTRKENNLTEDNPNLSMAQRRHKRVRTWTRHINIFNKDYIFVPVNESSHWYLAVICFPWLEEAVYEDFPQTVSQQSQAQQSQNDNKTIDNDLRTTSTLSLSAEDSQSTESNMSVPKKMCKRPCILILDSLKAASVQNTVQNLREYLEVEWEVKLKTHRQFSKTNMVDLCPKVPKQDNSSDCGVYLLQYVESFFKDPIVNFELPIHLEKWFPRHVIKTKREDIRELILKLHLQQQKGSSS
SENP6 inh – SENP6 protease inhibition | Q9GZR1 | Recombinant SENP6 catalytic domain, aminoluciferin luminescence | inhibition, % at 10 µM | hit rate 1.8% among 330,000 | AID 2599;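 active means inhibition above about 50% at the single tested dose, limit read from the data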;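 further: plate controls were DMSO wells with enzyme for no effect and DMSO wells lacking enzyme for full effect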
SENP8 block-2 – SENP8 protease inhibition; Q96LD8; purified SENP8, Z-RLRGG-aminoluciferin cleavage, luminescence; inhibition, % at 10 µM; hit rate 1.2% among 330,000; in the data active means inhibition above about 50%
Starred values were filed as active, the others as inactive.

What do the screens show for `Nc1nc2ccccc2n1C(=O)c1cccs1`?
SENP8 block-1: -45; SENP1 FRET inh: -4; Platelet DG rel: 16; SENP7 block: 74*; SENP6 inh: 11; SENP8 block-2: 58*

How did O=c1[nH]n(-c2ccccc2)c(=O)cc1Cl do in these assays?
SENP8 block-1: 11; SENP1 FRET inh: 2

How did COc1ccc(/C=N/Nc2nonc2N)c(OC)c1 do in these assays?
SENP8 block-1: -14; SENP1 FRET inh: -1; Platelet DG rel: 4; SENP7 block: 7; SENP6 inh: 4; SENP8 block-2: -3

How did O=C(C1CN(C(=O)c2cc3cc(Cl)ccc3o2)c2ccccc2O1)N1CCCCC1 (stereo not drawn) do in these assays?
SENP8 block-1: 15; SENP1 FRET inh: 0; SENP7 block: -1; SENP6 inh: 9; SENP8 block-2: 1

What do the screens show for `Nc1ncnc2c1ncn2[C@@H]1O[C@H](COP(=O)(O)O)[C@@H](O)[C@H]1O`?
SENP8 block-1: 12; SENP1 FRET inh: 2; Platelet DG rel: 83*; SENP7 block: -3; SENP6 inh: 0; SENP8 block-2: -1

What do the screens show for `COc1cccc(/C=C2\CCc3ccccc3C2=O)c1`?
SENP8 block-1: 32; SENP1 FRET inh: 3; Platelet DG rel: 49; SENP7 block: 94*; SENP6 inh: 99*; SENP8 block-2: 95*

What do the screens show for `COc1ccc(N=Nc2nc(-c3ccccc3)c(-c3ccccc3)[nH]2)cc1`?
SENP8 block-1: 25; SENP1 FRET inh: 37*; Platelet DG rel: -1; SENP7 block: 2; SENP6 inh: -3; SENP8 block-2: -3

How did CCOc1cccc(/C=N/NC(=O)c2ccc3c(c2)OCCO3)c1O do in these assays?
SENP8 block-1: -16; SENP1 FRET inh: 6; Platelet DG rel: 4; SENP7 block: 4; SENP6 inh: 7; SENP8 block-2: 1

Results for CCOc1ccccc1C=C1SC(=S)N(CC)C1=O ?
SENP8 block-1: 36*; SENP1 FRET inh: -7

What do the screens show for `COc1cc(/C=N/NC(N)=O)ccc1OCC(=O)N1C(C)CCCC1C` (stereo not drawn)?
SENP8 block-1: 10; SENP1 FRET inh: 1; Platelet DG rel: 62*; SENP7 block: -7; SENP6 inh: -8; SENP8 block-2: 0

What do the screens show for `N#CC(C#N)=C1NC2(CCCCC2)Cc2ccccc21`?
SENP8 block-1: 3; SENP1 FRET inh: -2; Platelet DG rel: -42; SENP7 block: 9; SENP6 inh: -19; SENP8 block-2: -3

Results for CC1=NCCN1CCNC(=O)Nc1cc(C)cc(C)c1 ?
SENP8 block-1: 31; SENP1 FRET inh: 3; Platelet DG rel: 4; SENP7 block: 8; SENP6 inh: -16; SENP8 block-2: 5

Results for CCCCNC(=S)N/N=C/c1sccc1C ?
SENP8 block-1: -1; SENP1 FRET inh: -1; Platelet DG rel: -2; SENP7 block: 8; SENP6 inh: 1; SENP8 block-2: -1

How did CCN1/C(=C/c2ccc3ccccc3[n+]2CC)C=Cc2ccccc21 do in these assays?
SENP8 block-1: 42*; SENP1 FRET inh: 63*; Platelet DG rel: 18; SENP7 block: 8; SENP6 inh: -2; SENP8 block-2: 12

What do the screens show for `C=CCOc1ccc(/C=C2\SC(=S)N(C(C(=O)O)c3ccccc3)C2=O)cc1` (stereo not drawn)?
SENP8 block-1: 42*; SENP1 FRET inh: -12; Platelet DG rel: 2

Results for COc1cccc2c1C(=O)c1c(O)c3c(c(O)c1C2=O)C[C@@](O)(C(=O)CO)C[C@@H]3O[C@H]1C[C@H](N)[C@@H](O)[C@H](C)O1 ?
SENP8 block-1: 52*; SENP1 FRET inh: 97; Platelet DG rel: 1; SENP7 block: 10; SENP6 inh: 9; SENP8 block-2: 5

What do the screens show for `c1ccc2c(-c3nc(-c4ccncc4)no3)cccc2c1`?
SENP8 block-1: -306; SENP1 FRET inh: 0; Platelet DG rel: -12; SENP7 block: 25; SENP6 inh: 45; SENP8 block-2: 1

How did CC(=O)c1cccc(OCC(=O)N(C)CC(=O)NCc2ccco2)c1 do in these assays?
SENP8 block-1: -1; SENP1 FRET inh: 3; SENP7 block: -5; SENP6 inh: -24; SENP8 block-2: -9

Results for Cc1sc2ncnc(N/N=C/c3ccc(O)cc3)c2c1C ?
SENP8 block-1: 8; SENP1 FRET inh: 11; Platelet DG rel: -5; SENP7 block: 3; SENP6 inh: -7; SENP8 block-2: -9

How did COc1ccc(OCc2cc(C(=O)O)c(C)o2)cc1 do in these assays?
Platelet DG rel: -2; SENP7 block: 92*; SENP6 inh: 92*; SENP8 block-2: 89*

Results for Cc1ccc(F)c(NC(=O)/C(C#N)=C(\O)c2ccc(C(C)(C)C)cc2)c1 ?
SENP8 block-1: 13; SENP1 FRET inh: 1; Platelet DG rel: -4; SENP7 block: 5; SENP6 inh: 22; SENP8 block-2: 53*

How did COc1cccc(/C=N/NC(=O)C(=O)Nc2ccccc2OC(F)(F)C(F)F)c1O do in these assays?
SENP8 block-1: 19; SENP1 FRET inh: 35*; Platelet DG rel: -3; SENP7 block: -8; SENP6 inh: -12; SENP8 block-2: -16

How did O=C(CCc1ccc(S(=O)(=O)N2CCOCC2)cc1)N/N=C/c1ccc(O)c(O)c1O do in these assays?
SENP8 block-1: 39*; SENP1 FRET inh: 3; Platelet DG rel: 15; SENP7 block: 8; SENP6 inh: -5; SENP8 block-2: -3

Results for CCOc1ccc(-c2cc(C(=O)NCCCN3CCCC3)c3ccccc3n2)cc1 ?
SENP8 block-1: -330; SENP1 FRET inh: -7; Platelet DG rel: 5; SENP7 block: 4; SENP6 inh: 5; SENP8 block-2: 0

How did Cc1ccc(CS(=O)(=O)c2ccccc2-c2nnc(-c3ccc(Cl)cc3)o2)cc1 do in these assays?
SENP8 block-1: -5; SENP1 FRET inh: -1; Platelet DG rel: -2; SENP7 block: -10; SENP6 inh: 17; SENP8 block-2: 0

What do the screens show for `COCCCNc1nc2c(-c3ccc(Cl)cc3)nnn2c2ccccc12`?
SENP8 block-1: -376; SENP1 FRET inh: -39; Platelet DG rel: -3; SENP7 block: 2; SENP6 inh: 2; SENP8 block-2: 5

How did COc1ccc(/C=C\c2nc(=O)c3ccccc3o2)cc1 do in these assays?
SENP8 block-1: -126; SENP1 FRET inh: -4; Platelet DG rel: 12; SENP7 block: 63*; SENP6 inh: 72*; SENP8 block-2: 66*

Results for O=C(COC(=O)COc1ccc(Cl)cc1)NC1CCCCCC1 ?
SENP8 block-1: 7; SENP1 FRET inh: 3; SENP7 block: 12; SENP6 inh: -7; SENP8 block-2: -13

Results for O=[N+]([O-])c1ccccc1S(=O)(=O)N1CCCc2ccccc21 ?
SENP8 block-1: 18; SENP1 FRET inh: 0; Platelet DG rel: 3; SENP7 block: 7; SENP6 inh: -36; SENP8 block-2: -14

What do the screens show for `Cc1ccccc1NC(=O)c1nnn(-c2ccc3c(c2)OCCO3)c1N`?
SENP8 block-1: 8; SENP1 FRET inh: 0; Platelet DG rel: -7; SENP7 block: 23; SENP6 inh: 32; SENP8 block-2: 17
